Results taken from ChEMBL document CHEMBL1152436, “Synthesis, biological evaluation, and three-dimensional in silico pharmacophore model for sigma(1) receptor ligands based on a series of substituted benzo[d]oxazol-2(3H)-one derivatives” (J Med Chem, 2009).

How the values were obtained:
[1] = target: Sigma non-opioid intracellular receptor 1 (Rattus norvegicus, UniProt Q9R0C9); assay: Displacement of [3H](+)-pentazocine from sigma1 receptor in rat liver membrane by liquid scintillation counting; format: cell membranes
[2] = Displacement of [3H]DTG from sigma2 receptor in rat liver membrane by liquid scintillation counting; format: cell membranes
Procedure, shortened: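 Rat liver homogenate (150 μg) incubated 120 min at room temperature with 3 nM [3H]DTG in 50 mM Tris-HCl pH 8.0. σ1 sites masked with 100 nM (+)-pentazocine; nonspecific binding with 10 μM haloperidol. At least 11 ligand concentrations, 0.1% final DMSO. Filtration on PEI-soaked GF/B filters. IC50 and nH from four-parameter fit, 2–4 determinations in duplicate, mean ± SEM.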

Chain of Sigma non-opioid intracellular receptor 1 (Q9R0C9 whole entry): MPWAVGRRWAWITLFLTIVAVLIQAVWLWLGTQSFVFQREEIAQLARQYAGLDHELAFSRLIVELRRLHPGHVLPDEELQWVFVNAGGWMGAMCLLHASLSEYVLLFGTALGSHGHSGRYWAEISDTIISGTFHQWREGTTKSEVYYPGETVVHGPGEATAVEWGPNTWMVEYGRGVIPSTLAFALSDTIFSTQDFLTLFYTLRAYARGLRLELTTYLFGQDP

Structure (SMILES)	Ki [1]	Ki [2]
Cc1ccccc1CN1CCC(Cn2c(=O)oc3ccccc32)CC1	29.8 nM	–
Cc1ccc(CN2CCC(Cn3c(=O)oc4ccccc43)CC2)cc1	3.07 nM	–
Cc1ccc(CN(C)CCCn2c(=O)oc3ccccc32)cc1	871 nM	991 nM
COc1ccccc1CN(C)CCCn1c(=O)oc2ccccc21	1950 nM	192 nM
COc1ccc(CN(C)CCCn2c(=O)oc3ccccc32)cc1	83 nM	2600 nM
Cc1ccc(CN(C)CCCCn2c(=O)oc3ccccc32)cc1	97 nM	22.9 nM
CN(CCCn1c(=O)oc2ccccc21)Cc1ccccc1Cl	2490 nM	456 nM
Cc1ccc(CN2CCC(C(=O)Nc3ccccc3)CC2)cc1	105 nM	–
CN(CCCCn1c(=O)oc2ccccc21)Cc1ccccc1Cl	843 nM	37.4 nM
CN(CCCCn1c(=O)oc2ccccc21)Cc1ccc(Cl)cc1	–	36.2 nM
CN(CCCCn1c(=O)oc2ccccc21)Cc1cccc(Cl)c1	302 nM	–
O=C(Nc1ccccc1)C1CCN(Cc2ccccc2)CC1	48.1 nM	–
CN(CCCn1c(=O)oc2ccccc21)Cc1cccc(Cl)c1	3230 nM	1120 nM
CN(CCCCn1c(=O)oc2ccccc21)Cc1ccccc1	–	120 nM
COc1ccc(CN(C)CCCCn2c(=O)oc3ccccc32)cc1	21 nM	20.8 nM
O=C(Nc1ccccc1)C1CCN(Cc2ccc(Cl)cc2)CC1	45 nM	–
COc1ccccc1CN(C)CCCCn1c(=O)oc2ccccc21	594 nM	–
CN(CCCn1c(=O)oc2ccccc21)Cc1ccc(Cl)cc1	–	456 nM
Cc1ccc(CN2CCC(C(=O)NCc3ccccc3)CC2)cc1	69.4 nM	–
Cc1ccc(CN(C)CCCCn2c(=O)oc3ccccc32)c(C)c1	239 nM	6.94 nM
Cc1cccc(CN(C)CCCCn2c(=O)oc3ccccc32)c1	102 nM	31.8 nM
Cc1cccc(CN(C)CCCn2c(=O)oc3ccccc32)c1	1830 nM	2720 nM
CN(CCCn1c(=O)oc2ccccc21)Cc1ccccc1	–	1120 nM
Cc1ccccc1CN(C)CCCn1c(=O)oc2ccccc21	901 nM	1350 nM
COc1cccc(CN(C)CCCn2c(=O)oc3ccccc32)c1	8550 nM	2130 nM
Cc1ccc(CN(C)CCCn2c(=O)oc3ccccc32)c(C)c1	1830 nM	2060 nM
COc1cccc(CN(C)CCCCn2c(=O)oc3ccccc32)c1	297 nM	187 nM
CC(C)=CCN1CC[C@]2(C)c3cc(O)ccc3C[C@H]1[C@H]2C [(+)-PENTAZOCINE]	–	327 nM
Cc1ccccc1NC(=N)Nc1ccccc1C [DITOLYLGUANIDINE]	–	130 nM
O=C(CCCN1CCC(O)(c2ccc(Cl)cc2)CC1)c1ccc(F)cc1 [HALOPERIDOL]	–	235 nM
